One experiment is filed under the species Homo sapiens. The experiment in a line: Agonist activity at HSP70 in human HEK293H cells transfected with HTT17Q assessed as reduction in HTT protein aggregation at 10 uM measured after 6 hrs by DAPI staining based confocal microscopy. The class given is cell-based. In a few lines: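 HEK293H cells transfected with 4 μg HTT17Q-mCherry construct; 24 h post-transfection treated with 10 μM compound or DMSO vehicle control for 6 h. Cells stained with DAPI and imaged by confocal microscopy. Aggregates (puncta) counted per cell with a bright-spot detection tool. Significance assessed against DMSO control.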

Experiment [1] deals with Histone deacetylase 1 (Homo sapiens) (UniProt Q13547). Nature of the experiment: Inhibition of HDAC1 in human HeLa nuclear extract at 0.1 to 1 uM using HDAC substrate incubated for 30 mins by microplate reader assay. The format is cell-free.
Experiment [2] addresses Histone deacetylase 2 (Homo sapiens) (UniProt Q92769). Nature of the experiment: Inhibition of HDAC2 in human HeLa nuclear extract at 0.1 to 1 uM using HDAC substrate incubated for 30 mins by microplate reader assay. The format is cell-free.
For experiment [3], the target named is Histone deacetylase 3 (Homo sapiens) (UniProt O15379). Nature of the experiment: Inhibition of HDAC3 in human HeLa nuclear extract at 0.1 to 1 uM using HDAC substrate incubated for 30 mins by microplate reader assay. The class given is cell-free.
Experiment [4] addresses Histone deacetylase 4 (Homo sapiens) (UniProt P56524). Nature of the experiment: Inhibition of recombinant human GST-His-tagged HDAC4 at 0.1 to 1 uM using fluorogenic HDAC substrate incubated for 30 mins by microplate reader assay.
The target in experiment [5] is Histone deacetylase 5 (Homo sapiens) (UniProt Q9UQL6). The experiment in a line: Inhibition of recombinant human GST-His-tagged HDAC5 at 0.1 to 1 uM using fluorogenic HDAC substrate incubated for 30 mins by microplate reader assay.
Experiment [6] has as its target T1, Protein deacetylase HDAC6 (Homo sapiens) (UniProt Q9UBN7).
T1 sequence (whole entry): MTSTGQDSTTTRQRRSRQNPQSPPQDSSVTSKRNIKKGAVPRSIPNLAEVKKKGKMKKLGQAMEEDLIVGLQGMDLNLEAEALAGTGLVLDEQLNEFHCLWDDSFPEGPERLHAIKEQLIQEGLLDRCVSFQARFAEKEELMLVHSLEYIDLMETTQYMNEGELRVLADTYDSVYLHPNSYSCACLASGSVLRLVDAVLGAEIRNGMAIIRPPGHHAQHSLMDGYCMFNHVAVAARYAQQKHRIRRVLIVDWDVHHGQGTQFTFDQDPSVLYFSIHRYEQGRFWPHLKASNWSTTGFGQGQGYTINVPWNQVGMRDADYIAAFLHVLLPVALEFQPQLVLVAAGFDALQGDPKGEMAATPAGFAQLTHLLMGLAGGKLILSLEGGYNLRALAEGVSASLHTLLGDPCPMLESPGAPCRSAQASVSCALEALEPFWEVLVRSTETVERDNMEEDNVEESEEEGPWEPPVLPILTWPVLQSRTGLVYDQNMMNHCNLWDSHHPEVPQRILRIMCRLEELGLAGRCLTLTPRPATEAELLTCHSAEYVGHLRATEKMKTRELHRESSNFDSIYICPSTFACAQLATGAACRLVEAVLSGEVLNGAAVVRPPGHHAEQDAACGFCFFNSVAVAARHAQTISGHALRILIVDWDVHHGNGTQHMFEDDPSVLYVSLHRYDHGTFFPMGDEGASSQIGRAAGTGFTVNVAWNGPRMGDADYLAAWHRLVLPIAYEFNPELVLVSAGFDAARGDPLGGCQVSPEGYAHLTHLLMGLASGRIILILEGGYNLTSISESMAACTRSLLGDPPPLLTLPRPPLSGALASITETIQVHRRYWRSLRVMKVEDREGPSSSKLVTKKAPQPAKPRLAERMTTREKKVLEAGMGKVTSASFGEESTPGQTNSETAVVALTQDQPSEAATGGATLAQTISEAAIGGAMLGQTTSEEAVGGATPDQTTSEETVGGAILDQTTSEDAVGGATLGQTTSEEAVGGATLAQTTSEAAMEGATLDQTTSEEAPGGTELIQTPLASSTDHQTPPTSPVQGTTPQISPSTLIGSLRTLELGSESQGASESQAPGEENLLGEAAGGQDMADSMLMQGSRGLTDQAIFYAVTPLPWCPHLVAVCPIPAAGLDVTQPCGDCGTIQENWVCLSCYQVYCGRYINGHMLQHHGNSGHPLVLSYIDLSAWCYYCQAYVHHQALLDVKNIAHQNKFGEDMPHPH
Nature of the experiment: Inhibition of recombinant human GST-His-tagged HDAC6 at 0.1 to 1 uM using fluorogenic HDAC substrate incubated for 30 mins by microplate reader assay.

The target in experiment [7] is T2, Histone deacetylase 7 (Homo sapiens) (UniProt Q8WUI4).
T2 sequence (whole entry): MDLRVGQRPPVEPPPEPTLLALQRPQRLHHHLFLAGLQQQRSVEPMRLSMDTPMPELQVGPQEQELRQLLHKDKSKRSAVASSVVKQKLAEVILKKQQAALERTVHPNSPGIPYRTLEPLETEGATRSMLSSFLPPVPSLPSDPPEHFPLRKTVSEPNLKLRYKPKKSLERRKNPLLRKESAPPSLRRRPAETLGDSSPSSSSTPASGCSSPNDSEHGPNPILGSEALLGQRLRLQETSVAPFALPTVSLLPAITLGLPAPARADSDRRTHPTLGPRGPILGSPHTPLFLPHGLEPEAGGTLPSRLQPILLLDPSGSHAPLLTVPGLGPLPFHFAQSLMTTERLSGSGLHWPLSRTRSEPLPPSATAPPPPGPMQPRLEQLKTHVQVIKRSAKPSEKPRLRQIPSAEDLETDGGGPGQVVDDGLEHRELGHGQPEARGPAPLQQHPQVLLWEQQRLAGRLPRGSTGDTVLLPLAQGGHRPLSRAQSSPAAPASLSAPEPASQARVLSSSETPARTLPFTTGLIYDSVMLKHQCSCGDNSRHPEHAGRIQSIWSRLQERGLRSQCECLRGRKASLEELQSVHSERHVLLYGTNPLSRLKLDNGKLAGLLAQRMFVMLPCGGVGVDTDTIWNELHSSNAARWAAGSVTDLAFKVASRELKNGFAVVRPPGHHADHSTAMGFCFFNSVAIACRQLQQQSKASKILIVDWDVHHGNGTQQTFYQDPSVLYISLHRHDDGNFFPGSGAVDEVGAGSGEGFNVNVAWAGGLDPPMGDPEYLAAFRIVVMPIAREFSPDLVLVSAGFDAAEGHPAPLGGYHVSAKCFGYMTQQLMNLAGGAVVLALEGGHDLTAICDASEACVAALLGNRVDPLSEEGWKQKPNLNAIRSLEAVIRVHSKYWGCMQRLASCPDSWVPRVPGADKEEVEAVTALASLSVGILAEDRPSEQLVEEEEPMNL
Nature of the experiment: Inhibition of recombinant human GST-His-tagged HDAC7 at 1 uM using fluorogenic HDAC substrate incubated for 30 mins by microplate reader assay relative to control.

Experiment [8] concerns the target T3, Histone deacetylase 8 (Homo sapiens) (UniProt Q9BY41).
T3 sequence (whole entry): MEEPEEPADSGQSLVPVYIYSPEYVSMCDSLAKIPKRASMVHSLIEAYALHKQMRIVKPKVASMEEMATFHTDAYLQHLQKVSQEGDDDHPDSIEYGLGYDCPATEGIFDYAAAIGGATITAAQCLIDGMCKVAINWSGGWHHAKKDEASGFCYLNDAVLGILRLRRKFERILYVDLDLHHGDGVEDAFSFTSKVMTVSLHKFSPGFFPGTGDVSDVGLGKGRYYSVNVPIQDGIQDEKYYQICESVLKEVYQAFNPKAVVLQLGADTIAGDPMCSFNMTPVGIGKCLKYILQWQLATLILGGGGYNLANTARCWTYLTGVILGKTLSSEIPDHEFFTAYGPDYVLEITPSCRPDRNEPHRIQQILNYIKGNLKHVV
The experiment in a line: Inhibition of recombinant human GST-His-tagged HDAC8 at 1 uM using fluorogenic HDAC substrate incubated for 30 mins by microplate reader assay relative to control.

Activity calls are given as the source filed them. The rule behind the calls is not given here.

The results in this text go back to ChEMBL document CHEMBL4613316, “Synthesis and Selective Functionalization of Thiadiazine 1,1-Dioxides with Efficacy in a Model of Huntington's Disease” (ACS Med Chem Lett, 2020).

Histone deacetylase 2 (Homo sapiens), sequence (Q92769 whole entry): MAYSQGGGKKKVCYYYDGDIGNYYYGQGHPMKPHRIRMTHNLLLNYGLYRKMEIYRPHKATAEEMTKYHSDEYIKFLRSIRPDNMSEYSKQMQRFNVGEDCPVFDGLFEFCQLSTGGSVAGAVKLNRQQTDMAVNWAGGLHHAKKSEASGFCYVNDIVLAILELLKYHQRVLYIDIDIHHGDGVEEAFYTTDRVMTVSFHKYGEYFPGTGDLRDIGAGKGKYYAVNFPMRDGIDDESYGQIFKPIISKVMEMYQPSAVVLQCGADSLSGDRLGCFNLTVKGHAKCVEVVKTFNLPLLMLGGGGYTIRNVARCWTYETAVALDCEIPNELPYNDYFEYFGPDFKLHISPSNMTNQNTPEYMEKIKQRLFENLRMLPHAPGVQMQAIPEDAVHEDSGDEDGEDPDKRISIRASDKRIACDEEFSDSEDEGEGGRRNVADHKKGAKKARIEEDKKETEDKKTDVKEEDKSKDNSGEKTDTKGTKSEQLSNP
Histone deacetylase 4 (Homo sapiens), sequence (P56524 whole entry): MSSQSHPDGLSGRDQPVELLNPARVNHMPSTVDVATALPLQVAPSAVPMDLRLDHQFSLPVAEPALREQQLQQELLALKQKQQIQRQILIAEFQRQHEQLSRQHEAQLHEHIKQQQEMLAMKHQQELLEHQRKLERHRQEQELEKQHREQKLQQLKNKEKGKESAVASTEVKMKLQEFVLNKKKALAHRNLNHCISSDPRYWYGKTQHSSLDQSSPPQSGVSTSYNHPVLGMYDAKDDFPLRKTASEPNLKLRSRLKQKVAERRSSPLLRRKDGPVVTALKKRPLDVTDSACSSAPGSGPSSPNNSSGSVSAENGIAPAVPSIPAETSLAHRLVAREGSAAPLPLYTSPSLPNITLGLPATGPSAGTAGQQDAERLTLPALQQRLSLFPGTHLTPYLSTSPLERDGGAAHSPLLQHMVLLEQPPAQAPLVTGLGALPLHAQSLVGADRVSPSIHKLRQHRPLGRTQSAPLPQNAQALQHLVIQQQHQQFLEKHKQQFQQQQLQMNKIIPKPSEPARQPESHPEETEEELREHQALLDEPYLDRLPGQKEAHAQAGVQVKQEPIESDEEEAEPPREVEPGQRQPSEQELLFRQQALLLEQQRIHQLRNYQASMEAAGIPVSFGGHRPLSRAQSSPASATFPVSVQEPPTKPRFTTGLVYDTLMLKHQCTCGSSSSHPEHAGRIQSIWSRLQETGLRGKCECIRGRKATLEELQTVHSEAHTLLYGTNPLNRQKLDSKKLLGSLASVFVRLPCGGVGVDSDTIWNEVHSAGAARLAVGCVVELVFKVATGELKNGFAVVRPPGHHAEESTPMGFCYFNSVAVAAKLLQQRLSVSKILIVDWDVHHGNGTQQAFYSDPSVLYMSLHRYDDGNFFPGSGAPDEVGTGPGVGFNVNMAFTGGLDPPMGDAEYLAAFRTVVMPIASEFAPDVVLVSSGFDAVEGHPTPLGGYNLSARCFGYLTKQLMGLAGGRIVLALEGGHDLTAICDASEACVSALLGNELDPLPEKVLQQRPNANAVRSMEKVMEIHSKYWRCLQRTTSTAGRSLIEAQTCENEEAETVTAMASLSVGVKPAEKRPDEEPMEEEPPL
Histone deacetylase 1 (Homo sapiens), sequence (Q13547 whole entry): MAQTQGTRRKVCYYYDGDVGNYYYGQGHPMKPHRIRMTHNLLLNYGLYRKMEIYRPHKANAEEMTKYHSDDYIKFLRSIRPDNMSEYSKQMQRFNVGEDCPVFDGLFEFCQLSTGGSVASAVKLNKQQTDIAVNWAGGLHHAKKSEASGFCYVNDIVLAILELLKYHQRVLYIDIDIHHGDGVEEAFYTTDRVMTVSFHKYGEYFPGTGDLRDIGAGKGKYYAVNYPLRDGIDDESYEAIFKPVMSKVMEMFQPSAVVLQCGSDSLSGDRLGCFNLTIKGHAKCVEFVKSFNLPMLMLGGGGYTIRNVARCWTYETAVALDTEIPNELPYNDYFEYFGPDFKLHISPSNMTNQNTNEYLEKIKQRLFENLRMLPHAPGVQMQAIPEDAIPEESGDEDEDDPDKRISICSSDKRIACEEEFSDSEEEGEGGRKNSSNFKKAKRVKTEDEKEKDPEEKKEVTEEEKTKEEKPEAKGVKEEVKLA
Histone deacetylase 5 (Homo sapiens), sequence (Q9UQL6 whole entry): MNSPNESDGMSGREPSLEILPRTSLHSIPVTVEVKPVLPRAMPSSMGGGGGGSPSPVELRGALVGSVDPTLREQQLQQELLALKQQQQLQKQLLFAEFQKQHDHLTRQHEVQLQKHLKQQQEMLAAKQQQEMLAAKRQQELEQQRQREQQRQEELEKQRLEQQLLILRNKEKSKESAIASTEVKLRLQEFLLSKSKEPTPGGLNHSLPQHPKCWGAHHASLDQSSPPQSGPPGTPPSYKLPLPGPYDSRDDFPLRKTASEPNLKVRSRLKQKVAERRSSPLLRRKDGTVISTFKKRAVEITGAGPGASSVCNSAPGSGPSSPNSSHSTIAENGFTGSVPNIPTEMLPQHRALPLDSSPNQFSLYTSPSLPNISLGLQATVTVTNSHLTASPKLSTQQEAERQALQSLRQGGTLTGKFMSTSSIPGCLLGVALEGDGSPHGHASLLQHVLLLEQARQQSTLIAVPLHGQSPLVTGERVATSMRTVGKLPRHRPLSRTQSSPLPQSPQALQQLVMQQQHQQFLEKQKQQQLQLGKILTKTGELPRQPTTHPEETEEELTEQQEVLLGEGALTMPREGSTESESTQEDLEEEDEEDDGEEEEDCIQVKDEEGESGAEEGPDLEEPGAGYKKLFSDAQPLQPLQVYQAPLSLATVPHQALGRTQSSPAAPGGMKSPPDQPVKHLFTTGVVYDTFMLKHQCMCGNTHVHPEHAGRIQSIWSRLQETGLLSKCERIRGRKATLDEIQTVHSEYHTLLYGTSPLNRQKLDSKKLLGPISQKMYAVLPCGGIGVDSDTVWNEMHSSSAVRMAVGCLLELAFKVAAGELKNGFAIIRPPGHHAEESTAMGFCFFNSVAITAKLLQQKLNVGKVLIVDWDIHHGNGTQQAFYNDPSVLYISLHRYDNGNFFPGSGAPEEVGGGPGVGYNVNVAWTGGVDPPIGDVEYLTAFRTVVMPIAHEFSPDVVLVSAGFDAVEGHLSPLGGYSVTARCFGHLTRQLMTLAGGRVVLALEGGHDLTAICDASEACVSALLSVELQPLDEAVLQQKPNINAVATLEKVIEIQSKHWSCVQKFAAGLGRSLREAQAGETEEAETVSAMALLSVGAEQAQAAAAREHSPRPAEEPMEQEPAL
Histone deacetylase 3 (Homo sapiens), sequence (O15379 whole entry): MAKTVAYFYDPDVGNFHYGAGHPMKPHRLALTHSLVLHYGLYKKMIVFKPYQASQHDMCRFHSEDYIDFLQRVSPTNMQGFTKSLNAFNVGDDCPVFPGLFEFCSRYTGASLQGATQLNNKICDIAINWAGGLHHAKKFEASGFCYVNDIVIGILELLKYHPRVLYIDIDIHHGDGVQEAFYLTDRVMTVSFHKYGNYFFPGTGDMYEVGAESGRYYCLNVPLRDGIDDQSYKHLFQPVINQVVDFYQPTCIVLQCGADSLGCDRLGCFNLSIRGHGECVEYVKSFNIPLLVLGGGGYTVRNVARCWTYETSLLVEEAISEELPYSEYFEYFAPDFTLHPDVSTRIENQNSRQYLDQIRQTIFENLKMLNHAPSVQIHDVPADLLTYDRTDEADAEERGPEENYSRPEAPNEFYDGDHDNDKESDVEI

For `CCOC(=O)C1=CN(Cc2ccc(C(=O)NO)cc2)S(=O)(=O)NC1c1ccc(Cl)cc1Cl` (stereo not given), the result in the experiment filed under Homo sapiens was Active. The inhibition entry in [1], in experiment [2], in experiment [3], in experiment [4], in experiment [5] and in experiment [6] was “inactive” in each case. Also, the inhibition (as a rule, the percentage by which the read-out fell short of the control) in [7] was 40%; in experiment [8], 35 to 60%.
For `CC1=C(C(=O)OCc2ccccc2)C(c2ccc(Cl)cc2Cl)NC(=O)N1CCCC(=O)O` (stereo not given), in the experiment listed under Homo sapiens, the result was Active.
In the case of `CCOC(=O)C1=CN(CCCC(=O)NO)S(=O)(=O)NC1c1ccc(Cl)cc1Cl` (stereo not given), the result in the experiment listed under Homo sapiens was Active. Further, the inhibition result in experiment [1], in experiment [2], in [3], in experiment [4], in experiment [5] and in [6] was “inactive” in each case. Also, in experiment [8], the inhibition lay within 35 to 60%.
Consider `CCOC(=O)C1=CN(C(=O)OC(C)(C)C)S(=O)(=O)N(Cc2ccc(C(=O)OC(C)(C)C)cc2)C1c1ccc(Cl)cc1Cl` (stereo not given), for which the result in the experiment filed under Homo sapiens was Active.
Consider `CCOC(=O)C1=CN(CCCC(=O)OC)S(=O)(=O)NC1c1ccc(Cl)cc1Cl` (stereo not given), for which, in the experiment listed under Homo sapiens, the outcome was Active.
As to `CCOC(=O)C1=CN(Cc2ccc(C(=O)O)cc2)S(=O)(=O)NC1c1ccc(Cl)cc1Cl` (stereo not given), the outcome in the experiment filed under Homo sapiens was Active.
The same measure, in the same setting: to `CCOC(=O)C1=CN(Cc2ccc(CO)cc2)S(=O)(=O)NC1c1ccc(Cl)cc1Cl` (stereo not given) belongs “Active”.
Consider `CCOC(=O)C1=CNS(=O)(=O)N(Cc2ccc(C(=O)O)cc2)C1c1ccc(Cl)cc1Cl` (stereo not given), for which, in the experiment listed under Homo sapiens, the result was Active. In addition, the inhibition entry in experiment [1], in experiment [2], in [3], in experiment [4], in experiment [5] and in [6] was “inactive” each time. Moreover, in [8], the inhibition was in the range of 35 to 60%.
Take `O=C(O)CCCN1C=C(C(=O)O)C(c2ccc(Cl)cc2Cl)NS1(=O)=O` (stereo not given): the result in the experiment listed under Homo sapiens was Active.
With `COC(=O)CCCN1C=C(C(=O)O)C(c2ccc(Cl)cc2Cl)NS1(=O)=O` (stereo not given), the result in the experiment filed under Homo sapiens was Active. Further, the inhibition result in experiment [1], in experiment [2], in experiment [3], in experiment [4], in experiment [5] and in experiment [6] was “inactive” each time. In addition, the inhibition in experiment [8] lay within 35 to 60%.
Turning to `COC(=O)CCCN1C=C(C(=O)OCc2ccccc2)C(c2ccc(Cl)cc2Cl)NS1(=O)=O` (stereo not given), the outcome in the experiment listed under Homo sapiens was Active.
